How the values were obtained:
[1] = Inhibitory activity against monkey renin in vitro.
[2] = system: Monkey; test: Effect of compound on blood pressure in conscious, salt-depleted, normotensive, cynomolgus monkeys after oral administration of 30 mg/kg dose at 3 hours; type: functional, Cercopithecidae
[3] = system: Monkey; test: Effect of compound on blood pressure in conscious, salt-depleted, normotensive, cynomolgus monkeys after oral administration of 30 mg/kg dose at 1 hour; type: functional, Cercopithecidae
[4] = target: T1, Cathepsin D (Bos taurus, UniProt P80209); test: Inhibitory activity against bovine cathepsin D
T1 sequence (P80209 whole entry): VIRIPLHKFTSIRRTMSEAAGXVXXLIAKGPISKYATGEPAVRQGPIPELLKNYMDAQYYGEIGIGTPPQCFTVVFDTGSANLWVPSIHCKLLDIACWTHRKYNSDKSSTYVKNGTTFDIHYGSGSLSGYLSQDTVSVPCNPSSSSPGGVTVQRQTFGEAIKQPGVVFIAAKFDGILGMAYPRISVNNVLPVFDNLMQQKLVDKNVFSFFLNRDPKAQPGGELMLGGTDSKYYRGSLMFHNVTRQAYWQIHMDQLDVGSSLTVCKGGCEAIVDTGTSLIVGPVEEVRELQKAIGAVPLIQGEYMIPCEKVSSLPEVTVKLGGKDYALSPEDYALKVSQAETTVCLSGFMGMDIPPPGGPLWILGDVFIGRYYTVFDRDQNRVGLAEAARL
In short: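 Bovine cathepsin D activity measured in duplicate as hydrolysis of bovine hemoglobin at pH 3.2 and 37 °C, read as net absorbance at 280 nm. Percent inhibition at six inhibitor concentrations; IC50 by nonlinear regression.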

[5] = system: Monkey; test: Effect of compound on blood pressure in conscious, salt-depleted, normotensive, cynomolgus monkeys after oral administration of 30 mg/kg dose at 2 hours; type: functional, Cercopithecidae
[6] = species on record: Bos taurus; test: Selectivity ratio towards cathepsin D over renin
In short: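 Ratio of cathepsin D IC50 to monkey plasma renin IC50. […] Cathepsin D IC50 from bovine hemoglobin hydrolysis at pH 3.2, 37 °C, A280.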

| SMILES | IC50 [1] [nM] | IC50 [4] [nM] | also measured |
| --- | --- | --- | --- |
| CCNC(NC(=O)C(Cc1cccc2ccccc12)Cc1cccc2ccccc12)C(=O)N[C@@H](CC(C)C)[C@@H](O)CC(=O)NC[C@@H](C)CC (stereo in doubt; 34) | 210 | – | – |
| CC[C@H](C)CNC(=O)C[C@H](O)[C@H](CC(C)C)NC(=O)C(NC(C)=O)NC(=O)C(Cc1cccc2ccccc12)Cc1cccc2ccccc12 (stereo partly specified) | 936 | – | – |
| CCSC(NC(=O)[C@H](Cc1ccccc1)NC(=O)OC(C)(C)C)C(=O)N[C@@H](CC1CCCCC1)[C@@H](O)[C@@H](O)CC(C)C (stereo partly specified) | 1.4 | 28.1 | Selectivity [6]: 20.1 |
| CC[C@H](C)CNC(=O)C[C@H](O)[C@H](CC(C)C)NC(=O)C(NC(=O)C(Cc1cccc2ccccc12)Cc1cccc2ccccc12)NC(C)C (stereo in doubt; 35) | > 1000 | – | – |
| CC[C@H](C)CNC(=O)C[C@H](O)[C@H](CC(C)C)NC(=O)C(Cc1c[nH]cn1)NC(=O)C(Cc1cccc2ccccc12)Cc1cccc2ccccc12 (stereo partly specified) | 85 | – | – |
| C=CCSC(NC(=O)[C@H](Cc1ccccc1)NS(=O)(=O)N1CCOCC1)C(=O)N[C@@H](CC1CCCCC1)[C@@H](O)[C@@H](O)CC(C)C (stereo partly specified) | 0.17 | 19.4 | Selectivity [6]: 118 |
| CC[C@H](C)CNC(=O)C[C@H](O)[C@H](CC(C)C)NC(=O)C(NC(=O)C(Cc1cccc2ccccc12)Cc1cccc2ccccc12)S(C)(=O)=O (stereo partly specified) | > 1000 | – | – |
| CC[C@H](C)CNC(=O)C[C@H](O)[C@H](CC(C)C)NC(=O)C(NC(=O)C(Cc1cccc2ccccc12)Cc1cccc2ccccc12)[S+](C)[O-] (stereo partly specified) | 615 | – | – |
| CCOC(NC(=O)C(Cc1cccc2ccccc12)Cc1cccc2ccccc12)C(=O)N[C@@H](CC(C)C)[C@@H](O)CC(=O)NC[C@@H](C)CC (stereo in doubt; 21) | 26 | – | – |
| C=CCN(C)C(NC(=O)[C@H](Cc1ccccc1)NC(=O)OC(C)(C)C)C(=O)N[C@@H](CC1CCCCC1)[C@@H](O)[C@@H](O)CC(C)C (stereo partly specified) | – | 60.4 | – |
| O=C(C[C@H](O)[C@H](CC1CCCCC1)NC(=O)C(Cc1cnc[nH]1)NC(=O)[C@H](Cc1ccccc1)NS(=O)(=O)N1CCOCC1)NCCN1CCOCC1 (stereo partly specified) | – | > 10000 | – |
| CCOC(NC(=O)[C@H](Cc1ccccc1)NS(=O)(=O)N1CCOCC1)C(=O)N[C@@H](CC1CCCCC1)[C@@H](O)[C@@H](O)CC(C)C (stereo partly specified) | – | 14 | – |
| CCNC(NC(=O)C(Cc1cccc2ccccc12)Cc1cccc2ccccc12)C(=O)N[C@@H](CC(C)C)[C@@H](O)CC(=O)NC[C@@H](C)CC (stereo in doubt; 33) | > 1000 | – | – |
| C=CCSC(NC(=O)[C@H](Cc1ccccc1)NS(=O)(=O)N1CCOCC1)C(=O)N[C@@H](CC1CCCCC1)[C@@H](O)CC(=O)NCCN1CCOCC1 (stereo partly specified) | 1.5 | 10 | Change in BP [2]: -6 mmHg; Change in BP [3]: -3 mmHg; Change in BP [5]: -7 mmHg; Selectivity [6]: 6.7 |
| CC[C@H](C)CNC(=O)C[C@H](O)[C@H](CC(C)C)NC(=O)C(NC(=O)C(Cc1cccc2ccccc12)Cc1cccc2ccccc12)NC(C)C (stereo in doubt; 36) | 500 | – | – |
| CC(C)C[C@H](O)[C@H](O)[C@H](CC1CCCCC1)NC(=O)C(NC(=O)[C@H](Cc1ccccc1)NS(=O)(=O)N1CCOCC1)Sc1cccs1 (stereo partly specified) | 13 | 470 | Selectivity [6]: 36.1 |
| CCOC(NC(=O)[C@H](Cc1ccccc1)NS(=O)(=O)N1CCOCC1)C(=O)N[C@@H](CC1CCCCC1)[C@@H](O)CC(=O)NCCN1CCOCC1 (stereo partly specified) | – | > 10000 | – |

The next lines start with results.

| IC50 [1] [nM] | IC50 [4] [nM] | SMILES | also measured |
| --- | --- | --- | --- |
| – | 699 | CCCOC(NC(=O)[C@H](Cc1ccccc1)NS(=O)(=O)N1CCOCC1)C(=O)N[C@@H](CC1CCCCC1)[C@@H](O)C(F)(F)C(=O)NCCN1CCOCC1 (stereo partly specified) | Change in BP [2]: -3 mmHg; Change in BP [3]: 3 mmHg; Change in BP [5]: -1 mmHg |
| 2.1 | 131 | CCCOC(NC(=O)[C@H](Cc1ccccc1)NS(=O)(=O)N1CCOCC1)C(=O)N[C@@H](CC1CCCCC1)C(=O)C(F)(F)C(=O)NCCN1CCOCC1 (stereo partly specified) | Change in BP [2]: -9 mmHg; Change in BP [3]: -10 mmHg; Change in BP [5]: -10 mmHg; Selectivity [6]: 65.5 |
| 310 | – | CC[C@H](C)CNC(=O)C[C@H](O)[C@H](CC(C)C)NC(=O)C(NC(=O)C(Cc1cccc2ccccc12)Cc1cccc2ccccc12)Nc1ccccc1 (stereo partly specified) | – |
| 180 | – | CC[C@H](C)CNC(=O)C[C@H](O)[C@H](CC(C)C)NC(=O)C(NC(=O)C(Cc1cccc2ccccc12)Cc1cccc2ccccc12)OC (stereo partly specified) | – |
| 0.52 | 80.1 | C#CCOC(NC(=O)[C@H](Cc1ccccc1)NS(=O)(=O)N1CCOCC1)C(=O)N[C@@H](CC1CCCCC1)[C@@H](O)[C@@H](O)CC(C)C (stereo partly specified) | Selectivity [6]: 154 |
| 1000 | – | CC[C@H](C)CNC(=O)C[C@H](O)[C@H](CC(C)C)NC(=O)C(N)NC(=O)C(Cc1cccc2ccccc12)Cc1cccc2ccccc12 (stereo in doubt; 32) | – |
| 656 | – | CC[C@H](C)CNC(=O)C[C@H](O)[C@H](CC(C)C)NC(=O)C(NC(=O)C(Cc1cccc2ccccc12)Cc1cccc2ccccc12)Sc1ccccc1 (stereo partly specified) | – |
| > 1000 | – | CCOC(NC(=O)C(Cc1cccc2ccccc12)Cc1cccc2ccccc12)C(=O)N[C@@H](CC(C)C)[C@@H](O)CC(=O)NC[C@@H](C)CC (stereo in doubt; 22) | – |
| – | > 10000 | CC(C)C[C@H](O)[C@H](O)[C@H](CC1CCCCC1)NC(=O)C(Cc1cnc[nH]1)NC(=O)[C@H](Cc1ccccc1)NS(=O)(=O)N1CCOCC1 (stereo partly specified) | – |
| 0.22 | 10.5 | C=CCOC(NC(=O)[C@H](Cc1ccccc1)NS(=O)(=O)N1CCOCC1)C(=O)N[C@@H](CC1CCCCC1)[C@@H](O)[C@@H](O)CC(C)C (stereo partly specified) | – |
| – | 21.2 | CC(C)C[C@H](O)[C@H](O)[C@H](CC1CCCCC1)NC(=O)C(NC(=O)[C@H](Cc1ccccc1)NS(=O)(=O)N1CCOCC1)OCC(F)(F)F (stereo partly specified) | Change in BP [2]: -2 mmHg; Change in BP [3]: -1 mmHg; Change in BP [5]: -1 mmHg |
| 633 | – | CC[C@H](C)CNC(=O)C[C@H](O)[C@H](CC(C)C)NC(=O)C(NC(=O)C(Cc1cccc2ccccc12)Cc1cccc2ccccc12)Oc1ccccc1 (stereo partly specified) | – |
| 95 | – | CC[C@H](C)CNC(=O)C[C@H](O)[C@H](CC(C)C)NC(=O)C(NC(=O)C(Cc1cccc2ccccc12)Cc1cccc2ccccc12)SC (stereo partly specified) | – |
| – | 22 | CCCOC(NC(=O)[C@H](Cc1ccccc1)NS(=O)(=O)N1CCOCC1)C(=O)N[C@@H](CC1CCCCC1)[C@@H](O)[C@@H](O)CC(C)C (stereo partly specified) | – |
| > 1000 | – | CC[C@H](C)CNC(=O)C[C@H](O)[C@H](CC(C)C)NC(=O)C(N)NC(=O)C(Cc1cccc2ccccc12)Cc1cccc2ccccc12 (stereo in doubt; 31) | – |
| – | 10 | CCSC(NC(=O)[C@H](Cc1ccccc1)NS(=O)(=O)N1CCOCC1)C(=O)N[C@@H](CC1CCCCC1)[C@@H](O)[C@@H](O)CC(C)C (stereo partly specified) | Change in BP [2]: -16 mmHg; Change in BP [3]: -14 mmHg; Change in BP [5]: -12 mmHg |

Source: ChEMBL document CHEMBL1126322, “Renin inhibitors containing alpha-heteroatom amino acids as P2 residues” (J Med Chem, 1992)
